Active and inactive are the calls of the source. The calls are words filed in the database; no cut-off is given here.
Experiments:
Carbonic anhydrase 9 = Carbonic anhydrase 9 (Homo sapiens, UniProt Q16790); experiment: Inhibition of recombinant human catalytic domain of carbonic anhydrase-9 preincubated for 15 mins by stopped-flow CO2 hydration assay
Carbonic anhydrase 12 = Carbonic anhydrase 12 (Homo sapiens, UniProt O43570); experiment: Inhibition of recombinant human catalytic domain of carbonic anhydrase-12 preincubated for 15 mins by stopped-flow CO2 hydration assay
Carbonic anhydrase 12, sequence (O43570 whole entry, the tested form may be a part): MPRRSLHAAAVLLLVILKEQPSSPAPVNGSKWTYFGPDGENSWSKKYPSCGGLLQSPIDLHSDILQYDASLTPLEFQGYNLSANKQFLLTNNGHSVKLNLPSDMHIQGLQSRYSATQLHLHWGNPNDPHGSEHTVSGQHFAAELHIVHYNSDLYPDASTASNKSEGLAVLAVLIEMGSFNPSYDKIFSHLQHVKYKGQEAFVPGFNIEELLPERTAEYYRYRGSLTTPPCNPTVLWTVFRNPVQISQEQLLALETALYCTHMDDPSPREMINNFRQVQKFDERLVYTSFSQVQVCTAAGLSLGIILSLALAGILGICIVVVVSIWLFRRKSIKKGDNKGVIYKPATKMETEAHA

Carbonic anhydrase 2 = Carbonic anhydrase 2 (Homo sapiens, UniProt P00918); experiment: Inhibition of full length human cytosolic carbonic anhydrase-2 preincubated for 15 mins by stopped-flow CO2 hydration assay
Carbonic anhydrase 1 = Carbonic anhydrase 1 (Homo sapiens, UniProt P00915); experiment: Inhibition of full length human cytosolic carbonic anhydrase-1 preincubated for 15 mins by stopped-flow CO2 hydration assay
Carbonic anhydrase 1, sequence (P00915 whole entry): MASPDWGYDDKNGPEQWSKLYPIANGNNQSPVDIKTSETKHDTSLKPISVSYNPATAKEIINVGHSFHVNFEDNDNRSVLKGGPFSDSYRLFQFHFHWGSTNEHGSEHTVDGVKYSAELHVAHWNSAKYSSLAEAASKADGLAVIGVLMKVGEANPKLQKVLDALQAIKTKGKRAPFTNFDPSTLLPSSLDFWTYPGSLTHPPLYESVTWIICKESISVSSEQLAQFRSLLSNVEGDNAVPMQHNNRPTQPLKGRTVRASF

HeLa [1] = experiment: Reduction in hypoxia-induced extracellular acidosis in human HeLa cells at 1 mM after 24 hrs; type: functional, cell-based
Procedure, shortened: (§1)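 Exponentially growing HT-29 or HeLa cells were cultured in DMEM with 10% FBS, under hypoxia (0.2% O₂, 5% CO₂, balance N₂) or normoxia (20% O₂, 5% CO₂). Compounds were added in medium with 1% DMSO at final 0.1 or 1 mM. Medium pH was measured before and immediately after incubation, reported as ΔpHe, as mean ± SD of at least three independent experiments.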

HT-29 [2] = experiment: Reduction in hypoxia-induced extracellular acidosis in human HT-29 cells at 1 mM after 24 hrs; type: functional, cell-based; procedure, shortened: as §1
HeLa [3] = experiment: Reduction in hypoxia-induced extracellular acidosis in human HeLa cells at 0.1 to 1 mM after 24 hrs; type: functional, cell-based; procedure, shortened: as §1
HT-29 [4] = experiment: Reduction in hypoxia-induced extracellular acidosis in human HT-29 cells after 24 hrs; type: functional, cell-based; procedure, shortened: as §1
HT-29 [5] = experiment: Antitumor activity against human HT-29 cells xenografted in NMRI-nu mouse assessed as tumor growth inhibition at 10 mg/kg, iv administered 3 days per week for 3 weeks; type: functional, organism-based; parameters: dose 10 mg/kg
Procedure, shortened: (§2)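 HT-29 cells in Matrigel were injected s.c. into the lateral flank of adult NMRI-nu mice (28−32 g). Dosing started at a tumour volume of 250 mm³ and was given i.v. One arm received 10 mg/kg daily for 3 days in 0.9% NaCl with 1% DMSO via the lateral tail vein. The other arm received 5 mg/kg at day 3. The schedule was repeated over 3 weeks. Read-out was time to reach 4× starting tumour volume against vehicle.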

Mus musculus [6] = experiment: Toxicity in NMRI-nu mouse xenografted with HT-29 cells assessed as body weight loss at 10 mg/kg, iv administered 3 days per week for 3 weeks; type: organism-based; parameters: dose 10 mg/kg, route intravenous; conditions: in vivo
HeLa [7] = experiment: Reduction in hypoxia-induced extracellular acidosis in human HeLa cells after 24 hrs; type: functional, cell-based; procedure, shortened: as §1
HT-29 [8] = experiment: Antitumor activity against human HT-29 cells xenografted in NMRI-nu mouse assessed as time to reach 4x starting volume of tumor at 10 mg/kg, iv administered 3 days per week for 3 weeks (reference value: 14.07 days); type: functional; procedure, shortened: as §2
HT-29 [9] = experiment: Antitumor activity against human HT-29 cells xenografted in NMRI-nu mouse assessed as time to reach 4x starting volume of tumor at 5 mg/kg, iv administered on day 3 for 3 weeks (reference value: 14.07 days); type: functional; procedure, shortened: as §2
Mus musculus [10] = experiment: Toxicity in NMRI-nu mouse xenografted with HT-29 cells assessed as body weight loss at 5 mg/kg, iv administered on day 3 for 3 weeks; type: organism-based; parameters: dose 5 mg/kg, route intravenous; conditions: in vivo, 504 h
HT-29 [11] = experiment: Antitumor activity against human HT-29 cells xenografted in NMRI-nu mouse assessed as tumor growth inhibition at 5 mg/kg, iv administered on day 3 for 3 weeks; type: functional, organism-based; parameters: dose 5 mg/kg; procedure, shortened: as §2

Compound	Ki (Carbonic anhydrase 9) [nM]	Activity (HeLa [1])	Activity (HT-29 [2])	further results
CS(=O)(=O)NCCn1ccnc1[N+](=O)[O-]	> 20000	–	–	Ki (Carbonic anhydrase 12): > 20000 nM; Ki (Carbonic anhydrase 2): > 20000 nM; Ki (Carbonic anhydrase 1): > 20000 nM
Cc1ncc([N+](=O)[O-])n1CCNC(=S)Nc1ccc(S(N)(=O)=O)cc1	7.3	Active	Active	–
Cc1nccn1CCCNS(N)(=O)=O	21	–	–	–
Cc1ncc([N+](=O)[O-])n1CCNS(N)(=O)=O [DTP-348]	–	Active	Active	Activity (HT-29 [4]): Dose-dependent effect; TGI (HT-29 [5]): Active; Activity (Mus musculus [6]): Non-toxic; Activity (HeLa [7]): Dose-dependent effect; Time (HT-29 [8]): 25.43 days
COc1cccc2c1C(=O)c1c(O)c3c(c(O)c1C2=O)C[C@@](O)(C(=O)CO)C[C@@H]3O[C@H]1C[C@H](N)[C@H](O)[C@H](C)O1 [DOXORUBICIN]	–	–	–	Time (HT-29 [9]): 23.39 days; Activity (Mus musculus [10]): Non-toxic; TGI (HT-29 [11]): Active
Cc1ncc([N+](=O)[O-])n1CCOS(N)(=O)=O	–	Active	Active	–

The next lines start with results.

Ki (Carbonic anhydrase 9) [nM]	Compound	Activity (HeLa [1])	Activity (HT-29 [2])	further results
8	NS(=O)(=O)c1ccc(CCNC(=O)Cn2ccnc2[N+](=O)[O-])cc1	–	–	–
8.3	Cc1ncc([N+](=O)[O-])n1CCNC(=S)NCCc1ccc(S(N)(=O)=O)cc1	Active	Active	Activity (HeLa [3]): Active
> 20000	Cc1ncc([N+](=O)[O-])n1CCNS(C)(=O)=O	–	–	Ki (Carbonic anhydrase 12): > 20000 nM; Ki (Carbonic anhydrase 2): > 20000 nM; Ki (Carbonic anhydrase 1): > 20000 nM
41	NS(=O)(=O)NCCn1ccnc1[N+](=O)[O-]	–	–	–
7.2	Cc1ncc([N+](=O)[O-])n1CCNC(=S)NCc1ccc(S(N)(=O)=O)cc1	–	–	–
